Experimental findings from BindingDB's records for doi:10.1016/j.bmc.2009.05.079 (Universidad De Valencia, 2009) are described below.

In this assay the target is D(2) dopamine receptor (Rattus norvegicus, UniProt P61169). Description: Displacement of [3H]raclopride from dopamine D2 receptor in Wistar rat striatal membrane by liquid scintillation counting. An outline of the steps:
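Female Wistar rat striatal membranes were washed at 49,000g and resuspended in Tris-ions buffer, pH 7.4. [3H]-raclopride displacement was read by filtration, cold-buffer washes and scintillation counting. Ki was derived using KD 1,25 nM; 3–6 independent determinations in duplicate, mean SEM.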
A general note: Displacement assays read how much labelled ligand stays bound in the presence of the test substance.

Sequence of D(2) dopamine receptor (P61169 whole entry): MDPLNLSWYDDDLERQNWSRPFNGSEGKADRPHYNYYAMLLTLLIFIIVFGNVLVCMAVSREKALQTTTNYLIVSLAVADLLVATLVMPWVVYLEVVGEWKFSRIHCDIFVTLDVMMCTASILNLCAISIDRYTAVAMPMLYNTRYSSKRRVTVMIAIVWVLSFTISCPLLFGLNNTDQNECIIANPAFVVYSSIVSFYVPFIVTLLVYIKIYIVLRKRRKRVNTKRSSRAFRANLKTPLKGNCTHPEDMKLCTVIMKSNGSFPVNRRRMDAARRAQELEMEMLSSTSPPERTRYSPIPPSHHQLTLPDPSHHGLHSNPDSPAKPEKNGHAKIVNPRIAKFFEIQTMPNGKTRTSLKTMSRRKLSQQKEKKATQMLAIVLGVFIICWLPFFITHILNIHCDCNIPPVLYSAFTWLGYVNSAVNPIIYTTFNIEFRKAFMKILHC

With `CCCCC1NCCc2cc(Cl)c(O)cc21` (stereo unspecified) [1-Butyl-6-chloro-7-hydroxy-1,2,3,4-tetrahydroisoquinoline], the Ki was 76 nM.

By Ki is commonly meant a dissociation constant, usually derived from enzyme kinetics or from competition with a known ligand. Low readings indicate higher affinity, high ones lower affinity.
